Data reported in ChEMBL document CHEMBL4321857, “Synthesis and Pharmacological Evaluation of Triazolopyrimidinone Derivatives as Noncompetitive, Intracellular Antagonists for CC Chemokine Receptors 2 and 5” (J Med Chem, 2019).
Active and inactive are the calls of the source. The rule behind the calls is not given here.

How the values were obtained:
[1] = molecular target: T1, C-C chemokine receptor type 5 (Homo sapiens, UniProt P51681); test: Antagonist activity at human TEV cleavage site-linked CCR5 expressed in human U2OS cells harboring beta-lactamase reporter gene assessed as inhibition of CCL3-induced beta-arrestin recruitment incubated for 30 mins followed by CCL3 stimulation and measured after 16 hrs by Tango assay; type: cell-based
Target sequence in this assay (P51681 whole entry): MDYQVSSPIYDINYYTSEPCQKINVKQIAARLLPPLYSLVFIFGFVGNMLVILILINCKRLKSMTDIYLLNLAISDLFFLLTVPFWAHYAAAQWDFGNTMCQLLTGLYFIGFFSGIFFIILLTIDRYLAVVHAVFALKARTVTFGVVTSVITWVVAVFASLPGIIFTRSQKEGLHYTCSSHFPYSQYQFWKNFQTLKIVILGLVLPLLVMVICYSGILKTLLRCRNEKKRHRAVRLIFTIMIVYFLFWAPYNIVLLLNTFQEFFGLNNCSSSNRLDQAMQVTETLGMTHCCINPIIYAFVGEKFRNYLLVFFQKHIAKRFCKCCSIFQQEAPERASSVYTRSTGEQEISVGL

[2] = molecular target: T1, C-C chemokine receptor type 5; test: Antagonist activity at human TEV cleavage site-linked CCR5 expressed in human U2OS cells harboring beta-lactamase reporter gene assessed as inhibition of CCL3-induced beta-arrestin recruitment at 1 uM incubated for 30 mins followed by CCL3 stimulation and measured after 16 hrs by Tango assay relative to control; type: cell-based
Target sequence in this assay (P51681 whole entry, looked up): as the sequence (P51681 whole entry) above

[3] = molecular target: T2, C-C chemokine receptor type 2 (Homo sapiens, UniProt P41597); test: Displacement of [3H]-CCR2-RA-[R] from human CCR2 expressed in human U2OS cells incubated for 2 hrs by scintillation spectrometric method; type: cell-based
Target sequence in this assay (P41597 whole entry): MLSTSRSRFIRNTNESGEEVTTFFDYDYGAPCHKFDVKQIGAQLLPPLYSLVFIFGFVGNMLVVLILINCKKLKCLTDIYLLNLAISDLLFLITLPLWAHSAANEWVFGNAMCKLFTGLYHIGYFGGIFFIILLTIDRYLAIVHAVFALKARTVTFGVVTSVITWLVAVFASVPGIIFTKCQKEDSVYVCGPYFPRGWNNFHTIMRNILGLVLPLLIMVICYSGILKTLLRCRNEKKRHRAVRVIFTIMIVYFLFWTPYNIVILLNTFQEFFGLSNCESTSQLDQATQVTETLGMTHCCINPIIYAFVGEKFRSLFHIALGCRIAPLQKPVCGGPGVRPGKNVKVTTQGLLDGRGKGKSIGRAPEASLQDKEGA

[4] = molecular target: T2, C-C chemokine receptor type 2; test: Antagonist activity at human TEV cleavage site-linked CCR2b expressed in human U2OS cells harboring beta-lactamase reporter gene assessed as inhibition of CCL2-induced beta-arrestin recruitment incubated for 30 mins followed by CCL2 stimulation and measured after 16 hrs by Tango assay; type: cell-based
In short: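 Tango CCR2b-bla U2OS cells: 10 000 cells/well in FreeStyle medium, 30 min preincubation at room temperature with increasing antagonist concentrations (DMSO ≤0.5%), then 16 h with CCL2 at EC80 (5 nM), 37 °C, 5% CO2. LiveBLAzer-FRET B/G substrate 2 h at room temperature; 460/535 nm emission ratio at 400 nm excitation. IC50 by nonlinear regression.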
Target sequence in this assay (P41597 whole entry): as above

[5] = molecular target: T2, C-C chemokine receptor type 2; test: Antagonist activity at CCR2b in human THP1 cells assessed as inhibition of human MCP1 induced calcium flux by fluo-4 dye based fluorescence assay; type: functional, cell-based
Target sequence in this assay (P41597 whole entry): as above

[6] = molecular target: T2, C-C chemokine receptor type 2; test: Inverse agonist activity at human CCR2 assessed as reduction in [35S]GTPgammaS binding at 1 uM relative to control; type: functional; parameters: scale not given: the % may be the effect or the level left
Target sequence in this assay (P41597 whole entry, looked up): as the sequence (P41597 whole entry) above

[7] = molecular target: T2, C-C chemokine receptor type 2; test: Non-competitive insurmountable antagonist activity at human CCR2 expressed in human U2OS cell membranes assessed as Emax for CCL2-stimulated [35S]GTPgammaS binding at 10 nM preincubated for 30 mins followed by [35S]GTPgammaS addition and measured after 90 mins (reference value: 107 +/- 2%); type: functional
Target sequence in this assay (P41597 whole entry, looked up): as the sequence (P41597 whole entry) above

[8] = molecular target: T1, C-C chemokine receptor type 5; test: Non-competitive insurmountable antagonist activity at human CCR5 expressed in human U2OS cell membranes assessed as Emax for CCL3-stimulated [35S]GTPgammaS binding at 300 nM preincubated for 30 mins followed by [35S]GTPgammaS addition and measured after 90 mins (reference value: 108 +/- 2%); type: functional
Target sequence in this assay (P51681 whole entry, looked up): as the sequence (P51681 whole entry) above

[9] = molecular target: T1, C-C chemokine receptor type 5; test: Non-competitive insurmountable antagonist activity at human CCR5 expressed in human U2OS cell membranes assessed as Emax for CCL3-stimulated [35S]GTPgammaS binding at 1000 nM preincubated for 30 mins followed by [35S]GTPgammaS addition and measured after 90 mins (reference value: 108 +/- 2%); type: functional
Target sequence in this assay (P51681 whole entry, looked up): as the sequence (P51681 whole entry) above

[10] = molecular target: T2, C-C chemokine receptor type 2; test: Non-competitive insurmountable antagonist activity at human CCR2 expressed in human U2OS cell membranes assessed as Emax for CCL2-stimulated [35S]GTPgammaS binding at 100 nM preincubated for 30 mins followed by [35S]GTPgammaS addition and measured after 90 mins (reference value: 107 +/- 2%); type: functional
Target sequence in this assay (P41597 whole entry, looked up): as the sequence (P41597 whole entry) above

Homo sapiens = species: Homo sapiens; test: Selectivity ratio of IC50 for human TEV cleavage site-linked CCR5 expressed in human U2OS cells to IC50 for human TEV cleavage site-linked CCR2b expressed in human U2OS cells; type: cell-based
[11] = molecular target: T1, C-C chemokine receptor type 5; test: Non-competitive insurmountable antagonist activity at human CCR5 expressed in human U2OS cell membranes assessed as Emax for CCL3-stimulated [35S]GTPgammaS binding at 100 nM preincubated for 30 mins followed by [35S]GTPgammaS addition and measured after 90 mins (reference value: 108 +/- 2%); type: functional
Target sequence in this assay (P51681 whole entry, looked up): as the sequence (P51681 whole entry) above

[12] = molecular target: T2, C-C chemokine receptor type 2; test: Non-competitive insurmountable antagonist activity at human CCR2 expressed in human U2OS cell membranes assessed as Emax for CCL2-stimulated [35S]GTPgammaS binding at 30 nM preincubated for 30 mins followed by [35S]GTPgammaS addition and measured after 90 mins (reference value: 107 +/- 2%); type: functional
Target sequence in this assay (P41597 whole entry, looked up): as the sequence (P41597 whole entry) above

[13] = molecular target: T2, C-C chemokine receptor type 2; test: Non-competitive insurmountable antagonist activity at human CCR2 expressed in human U2OS cell membranes assessed as Emax for CCL2-stimulated [35S]GTPgammaS binding at 1 nM preincubated for 30 mins followed by [35S]GTPgammaS addition and measured after 90 mins (reference value: 107 +/- 2%); type: functional
Target sequence in this assay (P41597 whole entry, looked up): as the sequence (P41597 whole entry) above

[14] = molecular target: T2, C-C chemokine receptor type 2; test: Non-competitive insurmountable antagonist activity at human CCR2 expressed in human U2OS cell membranes assessed as Emax for CCL2-stimulated [35S]GTPgammaS binding at 3 nM preincubated for 30 mins followed by [35S]GTPgammaS addition and measured after 90 mins (reference value: 107 +/- 2%); type: functional
Target sequence in this assay (P41597 whole entry, looked up): as the sequence (P41597 whole entry) above

[15] = molecular target: T1, C-C chemokine receptor type 5; test: Non-competitive insurmountable antagonist activity at human CCR5 expressed in human U2OS cell membranes assessed as Emax for CCL3-stimulated [35S]GTPgammaS binding at 30 nM preincubated for 30 mins followed by [35S]GTPgammaS addition and measured after 90 mins (reference value: 108 +/- 2%); type: functional
Target sequence in this assay (P51681 whole entry, looked up): as the sequence (P51681 whole entry) above

| SMILES | inhibition [2] | Ki ([3]; read-out: Ki) [nM] | further results |
| --- | --- | --- | --- |
| CCCCc1[nH]c2nc(N)nn2c(=O)c1Cc1cccc(Cl)c1 | > 70% | 2.3 | IC50 ([1]; read-out: pIC50 (converted)): 513 nM |
| CCCc1[nH]c2nc(N)nn2c(=O)c1Cc1cccc(Cl)c1 | 64% | 3.6 | Ki ([3]; read-out: pKi (converted)): 3.47 nM |
| CCCCCCc1[nH]c2nc(N)nn2c(=O)c1Cc1cccc(Cl)c1 |  | 22 |  |
| Nc1nc2[nH]c(C3CC3)c(Cc3ccc(Cl)cc3)c(=O)n2n1 | 31% | 1.8 |  |
| Nc1nc2[nH]c(C3CC3)c(Cc3cccc(Cl)c3)c(=O)n2n1 | > 70% | 1.3 | IC50 ([1]; read-out: pIC50 (converted)): 575 nM; IC50 [4]: 10 nM; IC50 [5]: 16 to 20 nM |
| CCCCCCCc1[nH]c2nc(N)nn2c(=O)c1Cc1cccc(Cl)c1 |  | 178 | Ki ([3]; read-out: pKi (converted)): 174 nM |
| Nc1nc2[nH]c(C3CC3)c(Cc3ccc(Cl)c(Cl)c3)c(=O)n2n1 | > 70% | 0.4 | IC50 ([1]; read-out: pIC50 (converted)): 214 nM |
| Nc1nc2[nH]c(C3CC3)c(Cc3cccc(F)c3)c(=O)n2n1 | 43% | 3.4 |  |
| CC(C)c1[nH]c2nc(N)nn2c(=O)c1Cc1cccc(Cl)c1 | > 70% | 1.9 | IC50 ([1]; read-out: pIC50 (converted)): 275 nM |
| CC(C)c1[nH]c2nc(N)nn2c(=O)c1Cc1cc(Cl)ccc1Cl | 20% | 22.5 |  |
| CC(C)c1[nH]c2nc(N)nn2c(=O)c1Cc1ccc(Cl)c(Cl)c1 | > 70% | 0.6 | IC50 ([1]; read-out: pIC50 (converted)): 123 nM |
| CC(C)c1[nH]c2nc(N)nn2c(=O)c1Cc1cc(Br)cc(Br)c1 | 64% | 2.1 |  |
| Cc1cccc(Cc2c(C3CC3)[nH]c3nc(N)nn3c2=O)c1 | 62% | 2.5 |  |
| O=c1c(Cc2cccc(Cl)c2)c(C2CC2)[nH]c2ncnn12 | 60% | 1.7 |  |
| CC(C)c1[nH]c2nc(N)nn2c(=O)c1Cc1cc(Cl)cc(Cl)c1 | > 70% | 2.2 | IC50 ([1]; read-out: pIC50 (converted)): 324 nM |
| Nc1nc2[nH]c(C3CC3)c(Cc3ccc(F)cc3)c(=O)n2n1 | 31% | 4.1 |  |
| CC[C@@H](c1ccc(F)c(F)c1)n1c(C(=O)OC)c(-c2ccno2)[nH]c1=S | < 50% |  |  |
| Cc1nc2[nH]c(C3CC3)c(Cc3cccc(Cl)c3)c(=O)n2n1 | 35% | 3.5 |  |
| CCc1[nH]c2nc(N)nn2c(=O)c1Cc1cccc(Cl)c1 | 29% | 4 |  |
| Nc1nc2[nH]c(CCc3ccccc3)c(Cc3cccc(Cl)c3)c(=O)n2n1 |  | 52.3 | Ki ([3]; read-out: pKi (converted)): 51.3 nM |
| Nc1nc2[nH]c(C3CC3)c(Cc3cccc(C(F)(F)F)c3)c(=O)n2n1 | 36% | 5.9 | Ki ([3]; read-out: pKi (converted)): 5.5 nM |

| SMILES | inhibition [2] | Ki ([3]; read-out: Ki) [nM] | further results |
| --- | --- | --- | --- |
| Nc1nc2[nH]c(-c3ccccc3)c(Cc3cccc(Cl)c3)c(=O)n2n1 |  | 26.7 |  |
| CCCCCc1[nH]c2nc(N)nn2c(=O)c1Cc1cccc(Cl)c1 | 38% | 7.2 |  |
| Nc1nc2[nH]c(C3CC3)c(Cc3ccc(Br)cc3)c(=O)n2n1 | 14% | 1.5 |  |
| Nc1nc2[nH]c(C3CC3)c(Cc3cccc(Br)c3)c(=O)n2n1 | 60% | 0.9 | Ki ([3]; read-out: pKi (converted)): 0.832 nM |
| COc1cccc(Cc2c(C3CC3)[nH]c3nc(N)nn3c2=O)c1 |  | 13 |  |
| Cc1[nH]c2nc(N)nn2c(=O)c1Cc1cccc(Cl)c1 |  | 17.2 | Ki ([3]; read-out: pKi (converted)): 16.6 nM |
| COc1ccccc1Cc1c(C2CC2)[nH]c2nc(N)nn2c1=O |  | 105 |  |
| CC(=O)C1=C(O)C(=O)N(c2ccc(Cl)cc2F)[C@@H]1C1CCCCC1 | < 50% |  | IC50 ([1]; read-out: IC50): 703 nM |
| Cc1ccccc1Cc1c(C2CC2)[nH]c2nc(N)nn2c1=O | 28% | 15.7 |  |
| Nc1nc2[nH]c(C3CC3)c(Cc3cccc(I)c3)c(=O)n2n1 | 66% | 0.9 |  |
| Cc1ccc(Cc2c(C3CC3)[nH]c3nc(N)nn3c2=O)cc1 |  | 3.5 |  |
| Nc1nc2[nH]c(C3CCCC3)c(Cc3cccc(Cl)c3)c(=O)n2n1 | > 70% | 1.6 | IC50 ([1]; read-out: pIC50 (converted)): 372 nM |
| COc1ccc(Cc2c(C3CC3)[nH]c3nc(N)nn3c2=O)cc1 |  | 20.9 |  |
| Cc1ccc(-c2ccc3c(c2)C=C(C(=O)Nc2ccc(C[N+](C)(C)C4CCOCC4)cc2)CCC3)cc1 | Active |  | IC50 ([1]; read-out: IC50): 6 nM |
| CC(C)c1[nH]c2nc(N)nn2c(=O)c1Cc1cccc(Cl)c1Cl | > 70% | 1.6 | IC50 ([1]; read-out: pIC50 (converted)): 81.3 nM; IC50 [4]: 21 nM; Activity [6]: 7 to 8%; Emax [7]: 91%; Emax [8]: 56%; Emax [9]: 25%; Emax [10]: 50%; Ratio IC50 (Homo sapiens): 4; Emax [11]: 79%; Emax [12]: 75% |
| Nc1nc2[nH]c(C3CC3)c(Cc3ccccc3)c(=O)n2n1 | 35% | 5.9 | Ki ([3]; read-out: pKi (converted)): 5.37 nM |
| Cc1ccc(-c2[nH]c3nc(N)nn3c(=O)c2Cc2cccc(Cl)c2)cc1 |  | 159 | Ki ([3]; read-out: pKi (converted)): 155 nM |
| O=C(O)c1ccccc1Oc1ccc(Cl)cc1NS(=O)(=O)c1ccc(Cl)c(Cl)c1 | < 50% |  |  |
| Nc1nc2[nH]c(C3CC3)c(Cc3ccccc3Cl)c(=O)n2n1 | 27% | 14.5 |  |
| CCC(CC)Cc1[nH]c2nc(N)nn2c(=O)c1Cc1cccc(Cl)c1 | 29% | 6.4 |  |
| CC(C)c1[nH]c2nc(N)nn2c(=O)c1Cc1ccc(Cl)c(Br)c1 | > 70% | 0.4 | IC50 ([1]; read-out: pIC50 (converted)): 112 nM; IC50 [4]: 4 nM; Activity [6]: 7 to 8%; Emax [13]: 72%; Emax [7]: 33%; Emax [8]: 35%; Ratio IC50 (Homo sapiens): 29; Emax [11]: 58%; Emax [14]: 51%; Emax [15]: 81% |
